Experimental data: article PMC5496795 (Clinical cancer research : an official journal of the …, 2017)

What was measured:
[1] = test system: PC-3 xenografts; assay: Combination therapy, tumor growth of PC-3 xenografts; format: in vivo, athymic nude male mice; details: PC-3 tumor bearing animals
Procedure, shortened: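 PC-3 cells (5 ×10⁶ in 1:1 media/Matrigel) were implanted in the shoulder of 6–8-week-old males. At about 100 mm³ the mice were randomised to four arms: sham (i.v. saline plus illumination), VTP, radiolabelled peptide (14.8 MBq retro-orbital i.v.), or both. For VTP, 4 h after the peptide, the photosensitizer (9 mg/kg, i.v. bolus, in 5% dextran) was followed immediately by 10 min of 755 nm laser to the tumour plus a 1 mm rim. Tumours were measured by caliper twice weekly to 34 days.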

[2] = test system: PC-3 tumors; assay: Histology/IHC of PC-3 tumors; format: in vivo, athymic nude male mice
Procedure, shortened: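 PC-3 xenograft tumours were taken after treatment, fixed in 10% buffered formalin, paraffin-embedded and cut at 5 micron. Sections were stained with anti-mouse CD31 antibody for vessel density and by TUNEL for cell death. VTP was an i.v. photosensitizer (9 mg/kg) followed immediately by 10 min of 755 nm laser illumination of the tumour area.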

[3] = test system: localized prostate cancer; details: published trial data in localized prostate cancer; ref not given; cited from earlier work
[4] = test system: GRPr-expressing prostate cancer xenografts; details: in vivo; cited from earlier work

Compound	Animals remaining tumor free at 34 days post treatment [1]	Vessel density in PC-3 tumors (IHC anti-CD31) ([2]; 24 hours post VTP treatment, compared to control tumors)	TUNEL staining of tumors (cell death) ([2]; PC-3 tumors, post VTP treatment)	Cases with absent evidence of cancer (local tumor ablation) [3] [%]	Fraction of delivered radioactivity washed out at 24 hours p.i. [4]	Time of optimal tumor uptake post injection [4] [h]
CC[C@H]1c2cc3[n-]c(c(CC(=O)OC)c4nc(cc5[n-]c(cc(n2)[C@@H]1C)c(C(C)=O)c5C)[C@@H](C)[C@@H]4CCC(=O)[O-])c(C(=O)NCCS(=O)(=O)[O-])c3C.[H+].[H+].[Pd+2] [VTP]	2/12	markedly reduced vessel density	stained positive	80	–	–
^111In-DOTA-PEG4-D-Phe-Gln-Trp-Ala-Val-Gly-His-Sta-Leu-NH2 [^111In-DOTA-AR]	–	–	–	–	about 2/3	1 to 4
